What was measured:
[1] = (§1) Drug metabolism in CD1 mouse adipose assessed as monoacylglycerol conjugate formation at 6 mg/kg, ip dosed once daily for 3 days followed by dosing of 1:1 mixtures of 2-(2-Carboxyethyl)-4-methyl-5-(1-propyl-1-13C)furan-3-carboxylic Acid and test compound on day 4 and 5 measured 1 hr post dose on day 5 by HPLC-MS analysis; type: ADME, organism-based, Adipose tissue; details: in vivo
Outline: (§2)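 Mice received CMPF 6 mg/kg intraperitoneally for three days, then 1:1 labeled/unlabeled CMPF mixtures on days four and five. On day five they were euthanized 1 h post-dose, and plasma, adipose, muscle and liver were collected. Samples were analysed by HPLC-MS, with MS/MS of product ions. Metabolites were identified by the distinctive isotope patterns from the 1:1 label mixture.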

[2] = tested on: Liver; assay: (§3) Drug metabolism in CD1 mouse liver assessed as loss of C2 carboxyl during fragmentation at 6 mg/kg, ip dosed once daily for 3 days followed by dosing of 1:1 mixtures of 2-(2-(Carboxy-13C)ethyl)-4-methyl-5-propylfuran-3-carboxylic-2-13C Acid and test compound on day 4 and 5 measured 1 hr post dose on day 5 by HPLC-MS analysis; type: ADME, organism-based; details: in vivo; outline: as §2
[3] = tested on: Liver; assay: (§4) Drug metabolism in CD1 mouse liver assessed as monoacylglycerol conjugate formation at 6 mg/kg, ip dosed once daily for 3 days followed by dosing of 1:1 mixtures of 2-(2-Carboxyethyl)-4-methyl-5-propyl-(3-13C-furan)-3-13Ccarboxylateand test compound on day 4 and 5 measured 1 hr post dose on day 5 by HPLC-MS analysis; type: ADME, organism-based; details: in vivo; outline: as §2
[4] = tested on: Liver; assay: as §4, with “diacylglycerol” for “monoacylglycerol”; type: ADME, organism-based; details: in vivo; outline: as §2
[5] = as §1, with “glycerol” for “monoacylglycerol”; type: ADME, organism-based, Adipose tissue; details: in vivo; outline: as §2
[6] = Initial plasma concentration in mouse at 1 mg/kg, iv; type: ADME, organism-based
Outline: (§5)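 Mouse pharmacokinetics after single intravenous CMPF dosing at 1 or 3 mg/kg. Plasma exposure was followed over time to derive AUC, C0, terminal half-life, clearance and volume of distribution.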

[7] = as §3, with “muscle” for “liver”; type: ADME, organism-based, Muscle tissue; details: in vivo; outline: as §2
[8] = as §1, with “muscle” for “adipose”, “diacylglycerol” for “monoacylglycerol”; type: ADME, organism-based, Muscle tissue; details: in vivo; outline: as §2
[9] = as §1, with “diacylglycerol” for “monoacylglycerol”; type: ADME, organism-based, Adipose tissue; details: in vivo; outline: as §2
[10] = Clearance in mouse at 1 mg/kg, iv; type: ADME, organism-based; details: in vivo
[11] = tested on: Plasma; assay: as §4, with “plasma” for “liver”, “oxidative metabolites” for “monoacylglycerol conjugate”; type: ADME, organism-based; details: in vivo
Outline: (§6)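 CMPF given 6 mg/kg i.p. once daily for three days. On days four and five, 1:1 mixtures of stable-isotope-labelled and unlabelled CMPF were dosed. Mice were killed 1 h after the day-five dose. Plasma, adipose, muscle and liver were collected and analysed by HPLC-MS (MS/MS for product ions). Metabolites were identified by their distinctive isotope patterns from the labelled/unlabelled mixture.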

[12] = Initial plasma concentration in mouse at 6 mg/kg, iv; type: ADME, organism-based
[13] = Suppression of KCl-stimulated insulin secretion in mouse pancreatic islet at 200 uM incubated for 24 hrs followed by KCl stimulation for 20 mins by HTRF assay; type: ADME, cell-based
Outline: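 Mouse islets treated with compounds at 200 µM. Insulin secretion was then measured under low- and high-glucose GSIS conditions and under KCl stimulation, and intracellular insulin content was measured. Mean of n = 4-5 experiments with SEM.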

[14] = tested on: Liver; assay: as §4, with “glycerol” for “monoacylglycerol”; type: ADME, organism-based; details: in vivo; outline: as §2
[15] = AUC in mouse at 1 mg/kg, iv; type: ADME, organism-based; details: in vivo
[16] = AUC in mouse at 3 mg/kg, iv; type: ADME, organism-based; details: in vivo
[17] = as §3, with “muscle” for “liver”, “2-(2-Carboxyethyl)-4-methyl-5-propyl-(3-13C-furan)-3-13Ccarboxylate” for “2-(2-(Carboxy-13C)ethyl)-4-methyl-5-propylfuran-3-carboxylic-2-13C Acid”; type: ADME, organism-based, Muscle tissue; details: in vivo; outline: as §2
[18] = Suppression of glucose stimulated insulin secretion in mouse pancreatic islet at 200 uM incubated for 24 hrs followed by glucose stimulation for 20 mins by HTRF assay relative to control
[19] = as §3, with “adipose” for “liver”; type: ADME, organism-based, Adipose tissue; details: in vivo; outline: as §2
[20] = Drug metabolism in CD1 mouse muscle assessed as glycerol conjugate formation at 6 mg/kg, ip dosed once daily for 3 days followed by dosing of 1:1 mixtures of 2-(2-(Carboxy-13C)ethyl)-4-methyl-5-propylfuran-3-carboxylic-2-13C Acid and test compound on day 4 and 5 measured 1 hr post dose on day 5 by HPLC-MS analysis; type: ADME, organism-based, Muscle tissue; details: in vivo; outline: as §2
[21] = as §4, with “muscle” for “liver”, “diacylglycerol” for “monoacylglycerol”; type: ADME, organism-based, Muscle tissue; details: in vivo; outline: as §2
[22] = Suppression of high glucose stimulated insulin secretion in mouse pancreatic islets at 200 uM treated for 24 hrs followed by glucose stimulation for 20 mins by HTRF assay relative to control; type: ADME, cell-based; details: pancreatic islet
Outline: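 Mouse islet screening assay in high-glucose (20 mM) medium with compounds at 200 µM. Insulin secretion is expressed as fold change relative to vehicle. Mean of n = 4 experiments with SEM; significance by Student's t-test, p ≤ 0.05.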

[23] = Half life in mouse at 1 mg/kg, iv; type: ADME, organism-based; details: in vivo; outline: as §5
[24] = Drug metabolism in CD1 mouse adipose assessed as diacylglycerol conjugate formation at 6 mg/kg, ip dosed once daily for 3 days followed by dosing of 1:1 mixtures of 2-(2-(Carboxy-13C)ethyl)-4-methyl-5-propylfuran-3-carboxylic-2-13C Acid and test compound on day 4 and 5 measured 1 hr post dose on day 5 by HPLC-MS analysis; type: ADME, organism-based, Adipose tissue; details: in vivo; outline: as §2
[25] = as §3, with “adipose” for “liver”, “2-(2-Carboxyethyl)-4-methyl-5-(1-propyl-1-13C)furan-3-carboxylic” for “2-(2-(Carboxy-13C)ethyl)-4-methyl-5-propylfuran-3-carboxylic-2-13C”; type: ADME, organism-based, Adipose tissue; details: in vivo; outline: as §2
[26] = tested on: Plasma; assay: as §1, with “plasma” for “adipose”, “oxidative metabolites” for “monoacylglycerol conjugate”; type: ADME, organism-based; details: in vivo; outline: as §6
[27] = tested on: Hepatocyte; assay: Cytotoxicity against mouse primary hepatocytes assessed as fold change in capase3/7 activity by Caspase-Glo 3/7 assay relative to DMSO; type: cell-based
[28] = tested on: Liver; assay: as §4, with “2-(2-(Carboxy-13C)ethyl)-4-methyl-5-propylfuran-3-carboxylic-2-13C Acid and” for “2-(2-Carboxyethyl)-4-methyl-5-propyl-(3-13C-furan)-3-13Ccarboxylateand”; type: ADME, organism-based; details: in vivo; outline: as §2

Question: Which Drug metabolism [1] does the source give for `CCCc1oc(CCC(=O)O)c(C(=O)O)c1C` here?
Answer: Metabolite_Notdetected

Question: And the Drug metabolism [2]?
Answer: Metabolite_Detected

Question: And the Drug metabolism [3]?
Answer: Metabolite_Notdetected

Question: What about the Drug metabolism [4] of the same compound?
Answer: Metabolite_Notdetected

Question: What about the Drug metabolism [5] of the same compound?
Answer: Metabolite_Notdetected

Question: And the C0 [6]?
Answer: 53.3 µM

Question: And the Drug metabolism [7]?
Answer: Metabolite_Detected

Question: What about the Drug metabolism [8] of the same compound?
Answer: Metabolite_Notdetected

Question: And the Drug metabolism [9]?
Answer: Metabolite_Notdetected

Question: And the clearance [10]?
Answer: 0.66 mL/min/kg

Question: And the Drug metabolism [11]?
Answer: Metabolite_Notdetected

Question: What about the C0 [12] of the same compound?
Answer: 200 to 250 µM

Question: And the Activity [13]?
Answer: Toxic

Question: What about the Drug metabolism [14] of the same compound?
Answer: Metabolite_Notdetected

Question: What about the AUC [15] of the same compound?
Answer: 89.3 µM·h

Question: And the AUC [16]?
Answer: 210 µM·h

Question: What about the Drug metabolism [17] of the same compound?
Answer: Metabolite_Detected

Question: What about the Activity [18] of the same compound?
Answer: Toxic

Question: What about the Drug metabolism [19] of the same compound?
Answer: Metabolite_Detected

Question: What about the Drug metabolism [20] of the same compound?
Answer: Metabolite_Notdetected

Question: What about the Drug metabolism [21] of the same compound?
Answer: Metabolite_Notdetected

Question: And the Activity [22]?
Answer: Toxic

Question: What about the half-life [23] of the same compound?
Answer: 270 min

Question: What about the Drug metabolism [24] of the same compound?
Answer: Metabolite_Notdetected

Question: And the Drug metabolism [25]?
Answer: Metabolite_Detected

Question: And the Drug metabolism [26]?
Answer: Metabolite_Notdetected

Question: And the fold change (FC) [27]?
Answer: 0.7 to 0.8

Question: What about the Drug metabolism [28] of the same compound?
Answer: Metabolite_Notdetected

Source: ChEMBL document CHEMBL4004837, “Synthesis and Characterization of Urofuranoic Acids: In Vivo Metabolism of 2-(2-Carboxyethyl)-4-methyl-5-propylfuran-3-carboxylic Acid (CMPF) and Effects on in Vitro Insulin Secretion” (J Med Chem, 2017)
